Results on 18 compounds are retold here after the M2OR odorant receptor database.

Settings in all cases: stereoisomer not certain
Experiment [1] has as its target T1, UniProt Q8VGZ2.
T1 sequence (whole entry): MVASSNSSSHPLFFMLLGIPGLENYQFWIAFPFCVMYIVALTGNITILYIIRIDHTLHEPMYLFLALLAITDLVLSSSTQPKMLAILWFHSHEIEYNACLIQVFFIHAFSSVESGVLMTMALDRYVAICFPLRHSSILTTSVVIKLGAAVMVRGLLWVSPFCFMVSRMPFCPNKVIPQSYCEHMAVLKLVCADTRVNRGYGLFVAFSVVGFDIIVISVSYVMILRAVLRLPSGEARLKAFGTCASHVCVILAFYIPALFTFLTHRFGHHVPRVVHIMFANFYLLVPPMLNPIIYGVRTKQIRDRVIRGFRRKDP
Put shortly: (§1)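 Assay methods differ from source to source, frequently being transient luciferase assays in mammalian cell lines. For each receptor–molecule pair, the label responsive (active) applies when the original authors judged the measured signal statistically different from baseline, and non-responsive (inactive) applies otherwise.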

Experiment [2] deals with T2, UniProt Q8VGZ7.
T2 sequence (whole entry): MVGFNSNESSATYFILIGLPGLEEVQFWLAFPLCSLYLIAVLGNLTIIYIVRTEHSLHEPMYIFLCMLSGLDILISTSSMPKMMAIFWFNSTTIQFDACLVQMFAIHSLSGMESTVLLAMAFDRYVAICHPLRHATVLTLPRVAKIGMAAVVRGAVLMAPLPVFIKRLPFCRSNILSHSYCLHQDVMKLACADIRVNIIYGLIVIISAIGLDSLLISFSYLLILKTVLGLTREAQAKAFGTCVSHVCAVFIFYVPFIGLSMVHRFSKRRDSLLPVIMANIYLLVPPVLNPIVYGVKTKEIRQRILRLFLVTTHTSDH
Put shortly:
as §1

In experiment [3] the target is T3, UniProt Q8VH16.
T3 sequence (whole entry): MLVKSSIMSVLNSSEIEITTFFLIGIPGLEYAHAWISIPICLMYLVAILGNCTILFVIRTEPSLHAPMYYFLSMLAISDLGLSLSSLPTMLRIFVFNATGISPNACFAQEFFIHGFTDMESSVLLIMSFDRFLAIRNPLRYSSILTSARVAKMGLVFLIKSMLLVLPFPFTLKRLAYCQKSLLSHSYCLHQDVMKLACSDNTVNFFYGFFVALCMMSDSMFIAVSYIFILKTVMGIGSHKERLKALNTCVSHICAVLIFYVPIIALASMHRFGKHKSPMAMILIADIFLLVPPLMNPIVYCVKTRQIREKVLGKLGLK
Put shortly: as §1

Experiment [4] concerns the target T4, UniProt Q8VH20.
T4 sequence (whole entry): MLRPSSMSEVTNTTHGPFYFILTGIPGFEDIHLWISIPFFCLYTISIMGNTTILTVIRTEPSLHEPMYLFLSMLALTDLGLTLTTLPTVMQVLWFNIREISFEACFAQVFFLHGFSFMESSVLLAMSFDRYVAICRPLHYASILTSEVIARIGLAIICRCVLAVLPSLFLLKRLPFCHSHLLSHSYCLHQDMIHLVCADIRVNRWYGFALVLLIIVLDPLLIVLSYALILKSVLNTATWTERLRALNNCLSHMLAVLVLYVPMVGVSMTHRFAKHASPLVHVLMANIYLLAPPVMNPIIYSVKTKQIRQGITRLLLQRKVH
Put shortly:
as §1

Experiment [5] concerns the target T5, UniProt Q8VH21.
T5 sequence (whole entry): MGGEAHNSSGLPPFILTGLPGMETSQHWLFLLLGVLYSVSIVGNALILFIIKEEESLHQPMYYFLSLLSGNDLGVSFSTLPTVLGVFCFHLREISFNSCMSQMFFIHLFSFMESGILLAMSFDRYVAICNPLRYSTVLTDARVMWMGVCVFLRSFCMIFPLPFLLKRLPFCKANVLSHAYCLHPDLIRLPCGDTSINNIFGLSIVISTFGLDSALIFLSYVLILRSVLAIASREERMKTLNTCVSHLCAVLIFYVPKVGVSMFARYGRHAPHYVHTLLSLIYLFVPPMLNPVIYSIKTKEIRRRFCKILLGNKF
In short, it runs like this: as §1

In experiment [6] the target is T6, UniProt Q8VGX8.
T6 sequence (whole entry): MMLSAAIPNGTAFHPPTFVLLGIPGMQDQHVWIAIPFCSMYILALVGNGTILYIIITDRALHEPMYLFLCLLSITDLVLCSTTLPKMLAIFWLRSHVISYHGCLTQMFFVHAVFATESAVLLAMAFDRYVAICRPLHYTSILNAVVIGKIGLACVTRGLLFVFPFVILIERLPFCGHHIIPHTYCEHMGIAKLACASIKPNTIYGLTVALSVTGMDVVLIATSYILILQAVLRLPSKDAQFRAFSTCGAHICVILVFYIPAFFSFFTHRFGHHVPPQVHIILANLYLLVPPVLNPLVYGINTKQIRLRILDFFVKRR
Put shortly:
as §1

Experiment [7] concerns the target T7, UniProt Q8VGY6.
T7 sequence (whole entry): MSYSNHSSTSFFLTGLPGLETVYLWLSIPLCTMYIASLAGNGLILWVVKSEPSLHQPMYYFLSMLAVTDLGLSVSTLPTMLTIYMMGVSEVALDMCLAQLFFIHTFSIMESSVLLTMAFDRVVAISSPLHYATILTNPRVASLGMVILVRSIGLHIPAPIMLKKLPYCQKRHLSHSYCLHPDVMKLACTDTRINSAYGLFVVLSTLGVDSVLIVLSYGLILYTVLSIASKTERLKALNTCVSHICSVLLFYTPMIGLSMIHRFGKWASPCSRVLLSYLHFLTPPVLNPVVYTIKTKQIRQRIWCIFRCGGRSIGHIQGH
In short, it runs like this: as §1

Experiment [8] concerns the target T8, UniProt Q8VH10.
T8 sequence (whole entry): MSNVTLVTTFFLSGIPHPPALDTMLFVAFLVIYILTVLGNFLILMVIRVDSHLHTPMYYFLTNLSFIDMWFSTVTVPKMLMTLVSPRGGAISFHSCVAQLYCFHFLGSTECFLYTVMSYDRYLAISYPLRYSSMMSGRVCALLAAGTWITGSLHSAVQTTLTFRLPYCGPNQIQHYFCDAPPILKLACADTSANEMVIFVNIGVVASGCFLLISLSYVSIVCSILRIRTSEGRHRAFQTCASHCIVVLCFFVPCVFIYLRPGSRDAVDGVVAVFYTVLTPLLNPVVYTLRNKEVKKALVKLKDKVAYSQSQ
In short, it runs like this:
as §1

For experiment [9], the target named is T9, UniProt Q8VH18.
T9 sequence (whole entry): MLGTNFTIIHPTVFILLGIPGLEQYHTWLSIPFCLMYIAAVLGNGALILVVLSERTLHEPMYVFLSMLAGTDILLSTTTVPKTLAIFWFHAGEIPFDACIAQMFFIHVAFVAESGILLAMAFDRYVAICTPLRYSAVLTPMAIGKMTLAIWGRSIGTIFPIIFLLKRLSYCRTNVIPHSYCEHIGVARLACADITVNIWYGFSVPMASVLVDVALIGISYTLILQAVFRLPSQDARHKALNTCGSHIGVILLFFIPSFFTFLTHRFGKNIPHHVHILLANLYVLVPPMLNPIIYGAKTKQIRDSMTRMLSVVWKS
In short, it runs like this:
as §1

For `CCSCC`, the “odorant receptor agonist call” value in experiment [1], in experiment [2], in [3], in experiment [4] and in [5] was “inactive” each time.
Consider `CCCC(C)=O`, for which the “odorant receptor agonist call” value in experiment [6], in [7], in experiment [1], in [2], in [8] and in experiment [9] was “inactive” each time. Besides, in [4], the “odorant receptor agonist call” value was “inactive”.
With `CCCCC=O`, the “odorant receptor agonist call” value in [1], in [2], in experiment [3], in experiment [9], in [4] and in experiment [5] was “inactive” each time.
Turning to `CCCCCCC(=O)[O-].[H+]`, the “odorant receptor agonist call” value in experiment [6], in experiment [1], in [9] and in experiment [4] was “active” throughout. In addition, the “odorant receptor agonist call” value in [7], in [2] and in experiment [8] was “inactive” each time.
Consider `O=C(O)CCCCCC(=O)O`, for which the “odorant receptor agonist call” value in [6] and in experiment [9] was “inactive” each time.
For `CC(C)=C1CCC(C)CC1=O` (configuration not stated), the “odorant receptor agonist call” value in experiment [1], in [2], in [3], in [4] and in experiment [5] was “inactive” in each case.
On to `CC(C)CCN`, for which the “odorant receptor agonist call” value in [1], in experiment [2], in experiment [3], in experiment [4] and in experiment [5] was “inactive” each time.
For the compound `CCSSCC`, the “odorant receptor agonist call” value in experiment [1], in experiment [2], in experiment [3], in experiment [4] and in [5] was “inactive” each time.
On to `C=CC(=O)CCCCC`, for which the “odorant receptor agonist call” value in [1], in [2], in experiment [3], in [4] and in experiment [5] was “inactive” each time.
In the case of `C=C(C)C1CCC(C)C(O)C1` (configuration not stated), the “odorant receptor agonist call” value in [1], in experiment [2], in experiment [3], in [4] and in [5] was “inactive” each time.
On to `CSSSC`, for which the “odorant receptor agonist call” value in [1], in experiment [2], in experiment [3] and in experiment [5] was “inactive” each time. For the same compound, in experiment [4], the “odorant receptor agonist call” value was “active”.
`CC=Cc1ccc(OC)cc1`: the “odorant receptor agonist call” value in experiment [1], in experiment [2], in experiment [3], in [4] and in experiment [5] was “inactive” in each case.
For `CC1CCC(C(C)C)C(=O)C1` (configuration not stated), the “odorant receptor agonist call” value in experiment [1], in experiment [2], in experiment [3], in experiment [4] and in [5] was “inactive” throughout.
Consider `CCCCCCC=CC=O`, for which the “odorant receptor agonist call” value in [1], in experiment [2], in experiment [3], in experiment [4] and in experiment [5] was “inactive” in each case.
With `COc1cnccn1`, the “odorant receptor agonist call” value in [1], in experiment [2], in experiment [3], in [4] and in [5] was “inactive” each time.
Take `CCC(C)O` (configuration not stated): the “odorant receptor agonist call” value in [1], in experiment [2], in [3], in experiment [4] and in experiment [5] was “inactive” each time.
Turning to `C1CCOCC1`, the “odorant receptor agonist call” value in experiment [1], in [2], in experiment [3], in [4] and in experiment [5] was “inactive” each time.
On to `CCOC(=O)C(C)CC` (configuration not stated), for which the “odorant receptor agonist call” value in experiment [1], in experiment [2], in experiment [3], in experiment [4] and in experiment [5] was “inactive” in each case.
